Experimental data reported in ChEMBL document CHEMBL4373680, “Small antibacterial molecules highly active against drug-resistant Staphylococcus aureus” (Medchemcomm, 2019).
Active and inactive are the calls of the source. No cut-off for these calls is given here.

Columns and labels:
MDCK [1] = assay: Cytotoxicity against dog MDCK cells assessed as cell survival at 32 ug/ml after 24 hrs by calcein AM/propidium iodide staining based fluorescence microscopy analysis; design: species or system Canis lupus familiaris
Outline: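 MDCK at about 10⁴ cells/well exposed to 32 µg/mL compound for 24 h at 37 °C, 5% CO₂. Untreated and 0.1 vol% Triton-X controls. Stained with calcein AM (2 µM) and PI (4.5 µM) for 15 min at 37 °C, PBS-washed, imaged by fluorescence microscopy at 50×.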

Staphylococcus aureus [2] = assay: Induction of membrane permeabilization in Staphylococcus aureus R3545 assessed as increase in fluorescence intensity measured upto 28 mins by propidium iodide staining based fluorescence spectroscopic technique; format: functional, organism-based
Outline: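 Mid-log MRSA washed in 5 mM HEPES and resuspended in 1:1 HEPES (5 mM) and glucose (5 mM). Propidium iodide added at 10 µM final. Baseline fluorescence (ex 535/em 617 nm) read 4 min, compound in water added, read to 28 min. Water control; triplicates averaged.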

MDCK [3] = assay: Cytotoxicity against dog MDCK cells after 24 hrs by alamar blue assay; format: cell-based; settings: Canis lupus familiaris
Outline: (§1)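 About 10⁴ cells/well in DMEM with 10% FBS. Medium replaced with two-fold compound dilutions and incubated 24 h at 37 °C, 5% CO₂. Alamar Blue added for a further 4 h, absorbance 570 nm (600 nm reference). Viability normalized to untreated and 0.1% Triton-X wells. Triplicates; sigmoidal fit gives the 50% viability concentration.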

MDCK [4] = assay: Cytotoxicity against dog MDCK cells up to 128 ug/ml after 24 hrs by alamar blue assay; format: cell-based, Canis lupus familiaris; outline: as §1
Staphylococcus aureus [5] = assay: Induction of membrane depolarization in Staphylococcus aureus R3545 assessed as increase in fluorescence intensity measured upto 28 mins by DiSC3 staining based fluorescence spectroscopic technique; format: functional, organism-based
Outline: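 Mid-log MRSA washed in 5 mM HEPES pH 7.4 and resuspended in 1:1:1 HEPES (5 mM), glucose (5 mM) and KCl (100 mM). Loaded with DiSC3(5) at 2 µM final, 30 min in the dark. Baseline fluorescence (ex 622/em 670 nm) read 4 min, compound added, monitored to 28 min. Water control; triplicates averaged.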

Staphylococcus aureus [6] = assay: Antibacterial activity against vancomycin-resistant Staphylococcus aureus clinical isolate 4 after 24 hrs by tecan plate reader analysis; format: functional; settings: clinical isolate 4, 24 h
Outline: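 Colony grown 24 h on NB agar at 37 °C, then 6 h in nutrient broth to mid-log (10⁸ CFU/mL by drop plating), diluted to 10⁵ CFU/mL in Mueller Hinton broth; added 9:1 to two-fold serial compound dilutions in MHB. Incubated 24 h, 37 °C; OD600 read. Triplicate per concentration, experiment run twice; MIC taken from the range of triplicate OD values.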

Staphylococcus aureus [7] = assay: Bactericidal activity against metabolically inactive stationary phase of methicillin-resistant Staphylococcus aureus R3545 assessed as bacterial killing at 32 ug/ml incubated for 6 hrs followed by plating on agar plate for 24 hrs by visual counting analysis relative to control; format: functional
[8] = Ratio of EC50 for human A549 cells to MIC for vancomycin-resistant Staphylococcus aureus clinical isolate 2; format: toxicity
Staphylococcus aureus [9] = assay: Antibacterial activity against Staphylococcus aureus ATCC 33591 using compound preincubated with human 50% serum for 3 hrs and measured after 24 hrs by tecan-plate reader analysis; format: functional
Outline: (§2)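 Compound mixed 1:1 with human plasma, human serum or mouse liver homogenate (50%) and held 3 h at 37 °C. Saline and PBS incubations served as controls. Mixtures two-fold diluted (saline for plasma/serum, PBS for homogenate), then MRSA ATCC33591 (~10⁵ CFU/mL in MHB) added.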

Staphylococcus aureus [10] = assay: Antibacterial activity against Staphylococcus aureus ATCC 33591 using compound preincubated with mouse 50% liver homogenate for 3 hrs and measured after 24 hrs by tecan-plate reader analysis; format: functional; settings: ATCC 33591, Liver; outline: as §2
[11] = Selectivity index, ratio of HC50 for human erythrocytes to MIC for Escherichia coli MTCC 443; format: toxicity; settings: read-out: Selectivity Index
Staphylococcus aureus [12] = assay: Bactericidal activity against planktonic phase of methicillin-resistant Staphylococcus aureus ATCC 33591 assessed as log reduction in bacterial colony forming units at 32 ug/ml incubated for 8 hrs followed by plating on agar plate for 24 hrs by time-kill kinetic assay; format: functional
Outline: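 Time-kill: 6 h mid-log culture diluted to 10⁵ CFU/mL in MHB, incubated at 37 °C with compound at […]; 0.9% saline control. Aliquots at 1, 2, 4, 6, 8 and 12 h ten-fold diluted in saline, plated on NB agar 24 h at 37 °C; colonies counted, log scale.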

Staphylococcus aureus [13] = assay: Antibiofilm activity against Staphylococcus aureus R3545 assessed as bacterial cell viability by measuring log reduction in bacterial colony forming units at 16 ug/ml incubated for 24 hrs followed by plating on agar plate for 24 hrs; format: functional
Outline: (§3)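 Mid-log MRSA diluted to 10⁵ CFU/mL in nutrient broth with 1% glucose and 1% NaCl. Biofilms grown on glass coverslips 24 h at 37 °C, static. PBS-washed biofilms treated with compound in biofilm medium 24 h at 37 °C, static; medium-only control. Cells detached with trypsin-EDTA (1:4 in saline) for 15 min, ten-fold diluted, plated on NB agar 24 h; viable counts compared with untreated.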

Staphylococcus aureus [14] = assay: Antibiofilm activity against Staphylococcus aureus ATCC 33591 assessed as bacterial cell viability by measuring log reduction in bacterial colony forming units at 16 ug/ml incubated for 24 hrs followed by plating on agar plate for 24 hrs; format: functional; outline: as §3
Acinetobacter baumannii = assay: Antibacterial activity against Acinetobacter baumannii MTCC 1425 after 24 hrs by tecan plate reader analysis; format: functional; settings: MTCC 1425, 24 h
Outline: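 Broth microdilution MIC. Glycerol stocks grown on MacConkey agar 24 h at 37 °C, then a single colony in nutrient broth 6 h to mid-log (~10⁸ CFU/mL). Cells diluted to 10⁵ CFU/mL in Mueller Hinton broth and added to two-fold compound dilutions. Incubated 24 h at 37 °C, OD600 read. Triplicate wells, experiment run twice.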

Staphylococcus aureus [15] = assay: Bactericidal activity against metabolically inactive stationary phase methicillin-resistant Staphylococcus aureus ATCC 33591 assessed as log reduction in bacterial colony forming units at 32 ug/ml incubated for 6 hrs followed by plating on agar plate for 24 hrs by visual counting analysis; format: functional
A549 = assay: Cytotoxicity against human A549 cells up to 128 ug/ml after 24 hrs by alamar blue assay; format: cell-based; settings: a549, 24 h; outline: as §1
Staphylococcus aureus [16] = assay: Antibacterial activity against Staphylococcus aureus ATCC 33591 assessed as increase in dead cells by measuring bright red fluorescence intensity at 32 ug/ml after 2 hrs by SYTO-9/propidium iodide staining based fluorescence microscopy analysis; format: functional, organism-based
Outline: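 Mid-log cells (~10⁸ CFU/mL) pelleted and resuspended in 0.9% saline. Treated with 32 µg/mL compound for 2 h at 37 °C, pelleted and resuspended in saline. Stained with SYTO9 (3 µM) plus PI (15 µM) for 15 min in the dark, unbound dye removed, then imaged by fluorescence microscopy at 100×.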

[17] = Hemolytic activity in human erythrocytes after 1 hr; format: ADME, cell-based, Erythrocyte
Outline: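 Heparinized donor blood. Erythrocytes washed three times in PBS and resuspended to 5 vol%, then mixed 3:1 with compound serially diluted in water. Incubated 1 h at 37 °C and centrifuged. Supernatant A540 read; % hemolysis relative to water and 0.1 vol% Triton-X controls.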

Staphylococcus aureus [18] = assay: Antibacterial activity against Staphylococcus aureus ATCC 33591 using compound preincubated with human 50% plasma for 3 hrs and measured after 24 hrs by tecan-plate reader analysis; format: functional; outline: as §2

In the case of CCCCCCNC(=O)C[N+](C)(CCO)CCCCCCCCCCCC[N+](C)(CCO)CC(=O)NCCCCCC.O=C([O-])C(F)(F)F.O=C([O-])C(F)(F)F (stereo not given), the Activity (MDCK [1]) is reported as “Non-Toxic”, the Activity (Staphylococcus aureus [2]) is reported as “Dose-dependent effect” and the EC50 (MDCK [3]) is reported as 188 µg/mL. The Activity (MDCK [4]) was “Non-Toxic”, the Activity (Staphylococcus aureus [5]) was “Dose-dependent effect” and the MIC (Staphylococcus aureus [6]) was 2 µg/mL. It also gave an Activity (Staphylococcus aureus [7]) of over 99%, a selectivity ratio [8] of 94 to 97 and an MIC (Staphylococcus aureus [9]) of 4 µg/mL. The MIC (Staphylococcus aureus [10]) was 4 µg/mL, the selectivity ratio [11] was 288 and the Activity (Staphylococcus aureus [12]) was 5 log10CFU/ml. It also gave an Activity (Staphylococcus aureus [13]) of over 4 log10CFU/ml, an Activity (Staphylococcus aureus [14]) of over 4 log10CFU/ml and an MIC (Acinetobacter baumannii) of 64 µg/mL. The Activity (Staphylococcus aureus [15]) was 2.05 log10CFU/ml, the Activity (A549) was “Non-Toxic” and the Activity (Staphylococcus aureus [16]) was “Active”. It also gave an HC50 at 1 h [17] of 577 µg/mL and an MIC (Staphylococcus aureus [18]) of 4 µg/mL.
